According to ChEMBL document CHEMBL5346890, “Elevated labile iron in castration-resistant prostate cancer is targetable with ferrous iron-activatable antiandrogen therapy” (Eur J Med Chem, 2023):
Calls of active or inactive are those of the source. The calls are words filed in the database; no cut-off is given here.

What was measured:
PC-3 = test: Antiproliferative activity against androgen receptor negative human PC-3 cells assessed as reduction in cell growth at 5 uM measured upto 6 days by CellTiter-Glo assay; assay type: functional, cell-based; conditions: time <= 6.0 day
Procedure, shortened: (§1)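 Cells were seeded at 20,000/well, four replicates per condition, in complete medium with 0.1% DMSO. Compound was added 24 h after seeding at a single concentration of 5 μM (0.2% final DMSO). Viability was read by CellTiter-Glo luminescence (10 min, room temperature, in HBSS) at timepoints up to 144 h (6 days).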

LNCaP [1] = test: Reduction in KLK2 gene expression in human LNCaP cells at 5 uM incubated for 48 hrs by qRT-PCR analysis; assay type: functional, cell-based
Procedure, shortened: (§2)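 Cells were plated in triplicate per condition; drug (0.1% final DMSO) was added after 24 h and left for 48 h. RNA was extracted and 2 μg reverse-transcribed. cDNA was diluted 1:50 and amplified by qPCR with 400 nM primers.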

LNCaP [2] = test: Reduction in KLK3 gene expression in human LNCaP cells at 5 uM incubated for 48 hrs by qRT-PCR analysis; assay type: functional, cell-based; procedure, shortened: as §2
[3] = Tmax in NSG mouse at 10 mg/kg, ip; assay type: ADME, organism-based; conditions: in vivo
Procedure, shortened: (§3)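 Healthy NSG mice got a single 10 mg/kg intraperitoneal dose. Plasma concentrations of conjugate and released payload were measured over time, with n = 9 or n = 6 mice depending on conjugate. Tmax, Cmax and AUClast (hr•ng/mL) were derived from the plasma profiles.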

[4] = Cmax in NSG mouse at 10 mg/kg, ip; assay type: ADME, organism-based; parameters: dose 10 mg/kg, route ip; conditions: in vivo; procedure, shortened: as §3
[5] = AUClast in NSG mouse at 10 mg/kg, ip; assay type: ADME, organism-based; parameters: dose 10 mg/kg, route ip; conditions: in vivo; procedure, shortened: as §3
[6] = Drug concentration in NSG mouse brain at 10 mg/kg, ip measured after 2 hrs; assay type: ADME, organism-based; conditions: read-out: Drug uptake
Procedure, shortened: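 Healthy NSG mice were given a single 10 mg/kg intraperitoneal injection. Brains were collected at set timepoints, including 2 h post-dose. Both the intact conjugate and its released antiandrogen payload were measured in brain tissue, with concentrations expressed as ng/g.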

[7] = Metabolic stability in mouse liver microsomes assessed as half life measured upto 60 mins in presence of NADPH by LC/MS/MS analysis; assay type: ADME, Microsome; conditions: 1 h
[8] = Metabolic stability in mouse liver microsomes assessed as intrinsic clearance measured upto 60 mins in presence of NADPH by LC/MS/MS analysis; assay type: ADME, Microsome; conditions: 1 h
LNCaP/AR [9] = test: Antiproliferative activity against human LNCaP/AR cells assessed as reduction in cell growth at 5 uM measured upto 6 days by CellTiter-Glo assay; assay type: functional, cell-based; conditions: time <= 6.0 day
LNCaP C4-2B = test: Antiproliferative activity against androgen receptor positive human LNCaP C4-2B cells assessed as reduction in cell growth at 5 uM measured upto 6 days by CellTiter-Glo assay; assay type: functional, cell-based; conditions: time <= 6.0 day; procedure, shortened: as §1
[10] = Kinetic solubility of compound at pH 7.4 by shake flask assay; assay type: physicochemical; conditions: buffer
Procedure, shortened: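 Kinetic solubility of DMSO solutions in phosphate-buffered saline, pH 7.4, by automated miniaturized shake-flask method. Quantitation was by chemiluminescent nitrogen detection.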

LNCaP/AR [11] = test: Antiproliferative activity against human LNCaP/AR cells assessed as reduction in cell growth measured after 3 days by CellTiter-Glo assay; assay type: functional, cell-based; conditions: dose 0.1-25 µM, time 3.0 day
Procedure, shortened: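 LNCaP-AR cells (AR-overexpressing) were seeded at 20,000/well, four replicates, in 0.1% DMSO complete medium. Drug was added 24 h later across 0.1–25 μM (0.2% final DMSO) for three days. Viability was measured by CellTiter-Glo luminescence after 10 min at room temperature.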

[12] = Metabolic stability in human liver microsomes assessed as half life measured upto 60 mins in presence of NADPH by LC/MS/MS analysis; assay type: ADME, Microsome; conditions: 1 h
Procedure, shortened: (§4)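 Human liver microsomes at 0.5 mg/mL protein with 1 mM NADPH, sampled at 0, 15, 30 and 60 min, N = 1. Parent disappearance was followed by LC/MS/MS with verapamil as control. CLint = ln(2)*1000/T1/2/protein concentration (mg/mL).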

[13] = Metabolic stability in human liver microsomes assessed as intrinsic clearance measured upto 60 mins in presence of NADPH by LC/MS/MS analysis; assay type: ADME, Microsome; conditions: 1 h; procedure, shortened: as §4

| SMILES | Activity (PC-3) | Activity (LNCaP [1]) | Activity (LNCaP [2]) | Tmax [3] | Cmax [4] | AUC(0-t) [5] | concentration at 2 h [6] | t1/2 [7] | CLH [8] | Activity (LNCaP/AR [9]) | Activity (LNCaP C4-2B) | Kinetic_solubility [10] | Activity (LNCaP/AR [11]) | t1/2 [12] | CLH [13] |
| --- | --- | --- | --- | --- | --- | --- | --- | --- | --- | --- | --- | --- | --- | --- | --- |
| N#Cc1ccc(N2C(=O)C3(CCC3)N(c3ccc(O)cc3)C2=S)cc1C(F)(F)F | inactive |  |  |  |  |  |  |  |  |  |  |  |  |  |  |
| N#Cc1ncc(N2C(=O)C3(CCC3)N(c3ccc(OC4CCNCC4)nc3)C2=S)cc1C(F)(F)F | inactive |  |  |  |  |  |  |  |  |  |  |  |  |  |  |
| CNC(=O)c1ccc(N2C(=S)N(c3cnc(C#N)c(C(F)(F)F)c3)C(=O)C23CCC3)cc1F [APALUTAMIDE] | inactive | Active | Active | 240 min | 4330 ng/mL | 4490 µg·h/mL | 808 ng/g |  |  |  |  |  |  |  |  |
| N#Cc1ncc(N2C(=O)C3(CCC3)N(c3ccc(OC4CCN(C(=O)O[C@H]5CCC[C@@]6(C5)OOC5(O6)C6CC7CC(C6)CC5C7)CC4)nc3)C2=S)cc1C(F)(F)F (some centres undefined) |  |  |  |  |  |  |  | 34.5 min | 40.2 µL/min/mg |  |  |  |  |  |  |
| N#Cc1ncc(N2C(=O)C3(CCC3)N(c3ccc(OC4CCN(C(=O)O[C@@H]5CCC[C@]6(C5)OOC5(O6)C6CC7CC(C6)CC5C7)CC4)nc3)C2=S)cc1C(F)(F)F (some centres undefined) | inactive | Active | Active | 30 min | 641 ng/mL | 158 µg·h/mL |  | 48.2 min | 28.8 µL/min/mg | Active | Active | < 0.4 µM |  |  |  |
| CN(CCN(C)C(=O)O[C@@H]1CCC[C@]2(C1)OOC1(O2)C2CC3CC(C2)CC1C3)C(=O)Oc1ccc(N2C(=S)N(c3ccc(C#N)c(C(F)(F)F)c3)C(=O)C23CCC3)cc1 (some centres undefined) | inactive | Active | Active | 30 min | 346 ng/mL | 81.1 µg·h/mL |  |  |  | Active | Active | 2.3 µM | Dose-Dependent Effect | 53.4 min | 25.9 µL/min/mg |
